Published values of several laboratories.
Protocols differ between the studies behind these lines.
Target: Sodium-dependent noradrenaline transporter (SLC6A2, Homo sapiens, UniProt P23975)

Compound	assay	setting	endpoint	result
CNc1nc(C#Cc2ccc(Br)s2)nc2c1ncn2[C@H]1[C@H](O)[C@H](O)[C@]2(C(=O)OC)C[C@H]12	ligand displacement, radioligand	cell membranes	Ki	> 10 µM
C=CCN1CC[C@]23c4c5ccc(O)c4O[C@H]2C(=O)CC[C@]3(O)[C@H]1C5	ligand displacement, radioligand	–	Ki	> 7.1 µM
CN[C@@H](C)C(=O)c1ccccc1	calcium signal, agonist, fluorescence	–	EC50	121 nM
C[C@H](N)Cn1ncc2ccc3c(c21)CCCO3	ligand displacement, radioligand	–	Ki	> 100 µM
COc1cc(C(=O)N2CC[C@@H](O)[C@@H](N)C2)cc2nc(-c3cc4ccccc4n3CC3CC3)n(C)c12	transporter uptake, inhibitor	–	IC50	20 µM
CCCC[C@@H](NC(=O)[C@@H](N)Cc1ccc(O)cc1)C(=O)NCC(=O)N[C@@H](Cc1ccc(F)cc1)C(=O)N(C)CCC[C@@]1(c2ccc(F)cc2)OCc2cc(C#N)ccc21	ligand displacement, radioligand	–	Ki	2.4 µM
CNc1nc(C#Cc2ccc(Cl)s2)nc2c1ncn2[C@@H]1O[C@H](C(=O)OC)[C@@H](O)[C@H]1O	ligand displacement, radioligand	cell membranes	Ki	> 10 µM
C[C@@H](NC(=O)[C@@H](N)Cc1ccc(O)cc1)C(=O)NCC(=O)N[C@@H](Cc1ccccc1)C(=O)N(C)CCC[C@@]1(c2ccc(F)cc2)OCc2cc(C#N)ccc21	ligand displacement, radioligand	–	Ki	0.75 µM
CNC(C)(C)C(=O)c1ccccc1	calcium signal, agonist, fluorescence	–	EC50	153 nM
